According to ChEMBL document CHEMBL3593243, “Discovery of novel, potent, selective and cellular active ADC type PTP1B inhibitors via fragment-docking-oriented de novel design” (Bioorg Med Chem, 2015):
Active and inactive are the calls of the source. No cut-off for these calls is given here.

Assays:
[1] = target: Tyrosine-protein phosphatase non-receptor type 6 (Homo sapiens) (UniProt P29350); assay: Inhibition of SHP1 (unknown origin) using pNPP as substrate at 25 uM relative to control
[2] = target: Receptor-type tyrosine-protein phosphatase F (Homo sapiens) (UniProt P10586); assay: Inhibition of LAR (unknown origin) using pNPP as substrate at 25 uM relative to control
[3] = target: T1, Tyrosine-protein phosphatase non-receptor type 11 (Homo sapiens) (UniProt Q06124); assay: Inhibition of SHP2 (unknown origin) using pNPP as substrate at 25 uM relative to control
T1 sequence (whole entry): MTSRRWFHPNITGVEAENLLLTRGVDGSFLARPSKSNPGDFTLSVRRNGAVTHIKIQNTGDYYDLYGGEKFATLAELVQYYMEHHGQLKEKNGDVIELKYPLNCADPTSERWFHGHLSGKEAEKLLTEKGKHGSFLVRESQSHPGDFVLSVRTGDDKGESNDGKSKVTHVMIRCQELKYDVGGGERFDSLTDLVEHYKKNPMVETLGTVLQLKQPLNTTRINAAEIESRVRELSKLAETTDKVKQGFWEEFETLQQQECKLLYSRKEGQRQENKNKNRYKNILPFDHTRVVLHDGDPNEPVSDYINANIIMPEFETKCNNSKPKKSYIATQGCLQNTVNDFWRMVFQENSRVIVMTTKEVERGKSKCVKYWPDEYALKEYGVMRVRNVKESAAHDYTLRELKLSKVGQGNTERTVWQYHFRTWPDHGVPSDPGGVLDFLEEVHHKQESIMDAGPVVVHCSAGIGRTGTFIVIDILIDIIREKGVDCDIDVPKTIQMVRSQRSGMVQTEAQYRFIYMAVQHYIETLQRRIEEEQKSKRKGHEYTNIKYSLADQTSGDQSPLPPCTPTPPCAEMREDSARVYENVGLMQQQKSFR

Homo sapiens = species on record: Homo sapiens; assay: Selectivity ratio of IC50 for TCPTP (unknown origin) to IC50 for recombinant PTP1B (unknown origin)
How it was run: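 Ratio of TCPTP to PTP1B IC50. Both enzymes (PTP1B at 30 nM recombinant) assayed with 2 mM pNPP, 1 mM DTT, 1 mM EDTA, pH 6.5, 30 min at 37 °C, NaOH stop, A405; IC50 by logit method, triplicate for PTP1B.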

[4] = target: T2, Tyrosine-protein phosphatase non-receptor type 1 (Homo sapiens) (UniProt P18031); assay: Competitive inhibition of recombinant PTP1B (unknown origin) assessed as pNPP hydrolysis at 0.1 to 0.8 uM after 30 mins by Lineweaver-Burk plot analysis
T2 sequence (whole entry): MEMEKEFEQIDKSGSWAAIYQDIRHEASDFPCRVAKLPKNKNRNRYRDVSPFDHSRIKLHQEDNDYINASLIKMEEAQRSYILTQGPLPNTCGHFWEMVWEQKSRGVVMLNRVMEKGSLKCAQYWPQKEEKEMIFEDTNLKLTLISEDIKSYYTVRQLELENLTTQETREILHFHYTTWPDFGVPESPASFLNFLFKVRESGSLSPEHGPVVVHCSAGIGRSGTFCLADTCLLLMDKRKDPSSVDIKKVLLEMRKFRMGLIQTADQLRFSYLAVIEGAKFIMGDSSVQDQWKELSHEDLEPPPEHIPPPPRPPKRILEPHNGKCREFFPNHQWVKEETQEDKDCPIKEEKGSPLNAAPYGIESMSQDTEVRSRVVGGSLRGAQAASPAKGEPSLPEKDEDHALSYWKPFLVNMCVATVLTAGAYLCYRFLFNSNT
How it was run: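 Kinetics in 100 µL of 50 mM MOPS pH 6.5 with 30 nM recombinant PTP1B. pNPP in 2-fold dilutions from 64 mM, inhibitor at 0.1–0.8 µM (0 as reference). Km and Vmax from Michaelis–Menten fits; mechanism judged by Lineweaver–Burk double-reciprocal plots.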

[5] = target: T3, Tyrosine-protein phosphatase non-receptor type 2 (Homo sapiens) (UniProt P17706); assay: Inhibition of TCPTP (unknown origin) assessed as pNPP hydrolysis at 25 uM after 30 mins relative to control
T3 sequence (whole entry): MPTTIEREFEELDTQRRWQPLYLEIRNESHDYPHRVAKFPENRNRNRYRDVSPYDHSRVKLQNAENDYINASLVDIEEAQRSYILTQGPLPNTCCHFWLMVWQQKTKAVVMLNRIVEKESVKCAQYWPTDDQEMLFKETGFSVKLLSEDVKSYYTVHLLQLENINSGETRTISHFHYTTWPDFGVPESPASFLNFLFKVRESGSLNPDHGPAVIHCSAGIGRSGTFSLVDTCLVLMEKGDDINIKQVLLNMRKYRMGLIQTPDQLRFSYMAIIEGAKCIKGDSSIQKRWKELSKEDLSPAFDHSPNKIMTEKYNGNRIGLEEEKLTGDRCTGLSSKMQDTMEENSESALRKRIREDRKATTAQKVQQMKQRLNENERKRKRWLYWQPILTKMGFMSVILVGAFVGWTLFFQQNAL

CHO = assay: Inhibition of PTP1B in CHO cells transfected with human insulin receptor-beta assessed as increase in insulin-mediated tyrosine phosphorylation of insulin receptor-beta at 25 to 50 uM preincubated for 4 hrs followed by insulin stimulation measured after 10 mins by Western blot analysis; assay type: cell-based; conditions: Cricetulus griseus
How it was run: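 CHO cells in F12/10% FBS transfected 8 h with 2 µg human IR plasmid, reseeded and grown 24 h at 37 °C, 5% CO2. Serum-starved 2 h, compound 4 h, then 10 nM insulin 10 min. Lysates (Triton/HEPES pH 7.4 buffer) run on SDS-PAGE, blotted with PY-20 and β-actin.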

Receptor-type tyrosine-protein phosphatase F (Homo sapiens), sequence (P10586 whole entry): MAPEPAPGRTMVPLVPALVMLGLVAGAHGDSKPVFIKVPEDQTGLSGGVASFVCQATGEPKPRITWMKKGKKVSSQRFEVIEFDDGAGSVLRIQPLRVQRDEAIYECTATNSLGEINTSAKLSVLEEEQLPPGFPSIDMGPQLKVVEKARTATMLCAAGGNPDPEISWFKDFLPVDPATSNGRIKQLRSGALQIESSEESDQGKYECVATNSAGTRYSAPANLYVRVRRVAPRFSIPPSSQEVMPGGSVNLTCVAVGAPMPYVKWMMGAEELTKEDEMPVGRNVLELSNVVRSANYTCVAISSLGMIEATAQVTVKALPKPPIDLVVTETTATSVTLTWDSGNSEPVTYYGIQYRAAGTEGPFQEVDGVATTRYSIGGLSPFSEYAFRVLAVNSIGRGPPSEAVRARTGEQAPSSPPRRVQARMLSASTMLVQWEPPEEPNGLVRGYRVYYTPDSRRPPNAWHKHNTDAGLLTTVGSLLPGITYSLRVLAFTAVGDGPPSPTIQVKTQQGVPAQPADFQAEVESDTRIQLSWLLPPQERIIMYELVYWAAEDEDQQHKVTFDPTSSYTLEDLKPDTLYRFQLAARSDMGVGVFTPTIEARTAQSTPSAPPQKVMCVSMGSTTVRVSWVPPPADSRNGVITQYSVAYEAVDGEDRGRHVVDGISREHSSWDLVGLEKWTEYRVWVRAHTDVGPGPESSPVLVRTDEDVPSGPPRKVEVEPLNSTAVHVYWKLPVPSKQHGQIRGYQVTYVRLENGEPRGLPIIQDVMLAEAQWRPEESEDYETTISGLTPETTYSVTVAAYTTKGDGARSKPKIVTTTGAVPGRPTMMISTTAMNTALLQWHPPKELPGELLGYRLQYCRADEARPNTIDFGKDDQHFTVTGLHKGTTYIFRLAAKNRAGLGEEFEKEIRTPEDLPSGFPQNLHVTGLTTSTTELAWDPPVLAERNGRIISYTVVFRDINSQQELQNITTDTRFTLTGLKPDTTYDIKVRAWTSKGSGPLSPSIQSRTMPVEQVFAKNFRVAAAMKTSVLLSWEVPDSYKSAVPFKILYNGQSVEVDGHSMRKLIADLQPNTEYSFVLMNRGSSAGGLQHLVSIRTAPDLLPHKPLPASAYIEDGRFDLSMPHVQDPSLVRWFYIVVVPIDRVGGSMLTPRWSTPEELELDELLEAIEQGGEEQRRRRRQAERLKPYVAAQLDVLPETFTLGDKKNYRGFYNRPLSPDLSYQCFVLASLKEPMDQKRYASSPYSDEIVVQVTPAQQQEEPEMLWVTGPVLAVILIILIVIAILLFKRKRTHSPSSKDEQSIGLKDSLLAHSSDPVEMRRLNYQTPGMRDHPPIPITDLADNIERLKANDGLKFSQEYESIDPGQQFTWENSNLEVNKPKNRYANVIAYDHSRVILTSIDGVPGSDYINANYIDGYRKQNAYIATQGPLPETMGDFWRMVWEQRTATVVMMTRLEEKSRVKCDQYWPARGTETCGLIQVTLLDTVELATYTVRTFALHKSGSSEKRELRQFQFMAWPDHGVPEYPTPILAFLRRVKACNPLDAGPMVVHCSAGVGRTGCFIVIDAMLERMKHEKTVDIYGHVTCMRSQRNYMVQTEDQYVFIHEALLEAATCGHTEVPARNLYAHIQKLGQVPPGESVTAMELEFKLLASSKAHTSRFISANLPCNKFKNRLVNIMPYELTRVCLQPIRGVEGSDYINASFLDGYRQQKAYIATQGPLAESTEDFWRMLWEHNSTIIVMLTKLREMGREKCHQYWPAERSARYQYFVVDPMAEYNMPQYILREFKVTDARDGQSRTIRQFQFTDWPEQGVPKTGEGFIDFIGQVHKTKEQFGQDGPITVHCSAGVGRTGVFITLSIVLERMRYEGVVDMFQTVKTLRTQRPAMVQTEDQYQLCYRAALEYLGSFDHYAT
Tyrosine-protein phosphatase non-receptor type 6 (Homo sapiens), sequence (P29350 whole entry): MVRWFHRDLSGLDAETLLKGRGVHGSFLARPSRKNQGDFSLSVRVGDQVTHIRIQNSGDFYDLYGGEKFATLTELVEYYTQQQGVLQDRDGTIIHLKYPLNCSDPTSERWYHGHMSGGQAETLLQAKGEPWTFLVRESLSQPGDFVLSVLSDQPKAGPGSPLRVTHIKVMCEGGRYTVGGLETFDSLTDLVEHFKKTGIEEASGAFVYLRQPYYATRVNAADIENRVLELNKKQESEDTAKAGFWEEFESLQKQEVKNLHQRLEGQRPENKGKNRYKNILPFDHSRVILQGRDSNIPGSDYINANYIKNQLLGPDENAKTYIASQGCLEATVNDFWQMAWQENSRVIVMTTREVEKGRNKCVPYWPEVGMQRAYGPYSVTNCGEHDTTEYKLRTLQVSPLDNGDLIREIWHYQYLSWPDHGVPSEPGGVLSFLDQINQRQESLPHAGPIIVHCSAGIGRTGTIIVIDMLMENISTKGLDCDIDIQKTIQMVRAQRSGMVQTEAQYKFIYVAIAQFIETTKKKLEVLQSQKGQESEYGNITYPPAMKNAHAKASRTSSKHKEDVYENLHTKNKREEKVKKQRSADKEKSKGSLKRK

With `CCOc1cc(NS(C)(=O)=O)c(OCC)cc1CNC(=O)Nc1ccc(C)cc1` as the compound, how does the inhibition [1] read?
Its inhibition is under 50%.

What about the inhibition [2] of the same compound?
Its inhibition is under 50%.

What about the inhibition [3] of the same compound?
The inhibition was under 50%.

And the Ratio IC50 (Homo sapiens)?
Its Ratio IC50 is 16.

With `CCOc1cc(NS(C)(=O)=O)c(OCC)cc1CNC(=O)Nc1ccc(OC)cc1` as the compound, how does the inhibition [4] read?
The inhibition was “Active”.

What about the inhibition [2] of the same compound?
The inhibition was under 50%.

And the inhibition [3]?
The inhibition was under 50%.

And the inhibition [5]?
The inhibition was under 50%.

And the Ratio IC50 (Homo sapiens)?
The Ratio IC50 was over 120.

What about the inhibition (CHO) of the same compound?
The inhibition was “Active”.

How did the inhibition [2] turn out when `CCOc1cc(NS(C)(=O)=O)c(OCC)cc1CNC(=O)Nc1ccc(Br)cc1` was run?
The inhibition was under 50%.

What about the inhibition [3] of the same compound?
The inhibition was under 50%.

What about the Ratio IC50 (Homo sapiens) of the same compound?
The Ratio IC50 was 6.
